# High-throughput results as filed in PubChem.
# HTRA1 inhibitor: inhibitors of human serine peptidase HTRA1; recombinant HTRA1, FP-rhodamine activity-based probe, fluorescence polarization; inhibition, % at 5.96 µM; 0.5% of 340,000 active; in the data active means inhibition above about 36%;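 further: 0% = enzyme with DMSO and 100% = wells lacking enzyme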
# SIAE primary: blocks human sialic acid acetylesterase; inhibition, % at 9.66 µM; 0.69% of 370,000 active; SIAE FP-Rh probe binding, fluorescence polarization;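 active means inhibition above a cutoff: mean of compounds within the control limits plus 3 SD of those, cut at about 17% in these data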;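 further: 0% = plate median of compound wells and 100% = probe without SIAE protein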
# TCR-CD3 inh: inhibitors of human TCR-CD3 interaction. TAMRA-labeled TCR probe fluorescence, biochemical. inhibition, % at 9.4 µM. AID 651800. 0.37% of 360,000 active; in the data active means inhibition above about 19%;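 further: recombinant mutant TCR 2C K166C tagged with TAMRA read by polarization; 0% = receptor in buffer alone and 100% = receptor with positive control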
# mABHD4 FP: inhibitors of mouse ABHD4; Q8VD66; purified mABHD4, FP-Rh probe fluorescence polarization; inhibition, % at 8.92 µM; 0.54% of 370,000 active; AID 720543;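 active means inhibition exceeding the mean over every tested compound plus 3 SD, cut at about 30% in these data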;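 further: 0% = plate median of compound wells and 100% = S159A mutant with DMSO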
# Target sequence (Q8VD66 whole entry, looked up): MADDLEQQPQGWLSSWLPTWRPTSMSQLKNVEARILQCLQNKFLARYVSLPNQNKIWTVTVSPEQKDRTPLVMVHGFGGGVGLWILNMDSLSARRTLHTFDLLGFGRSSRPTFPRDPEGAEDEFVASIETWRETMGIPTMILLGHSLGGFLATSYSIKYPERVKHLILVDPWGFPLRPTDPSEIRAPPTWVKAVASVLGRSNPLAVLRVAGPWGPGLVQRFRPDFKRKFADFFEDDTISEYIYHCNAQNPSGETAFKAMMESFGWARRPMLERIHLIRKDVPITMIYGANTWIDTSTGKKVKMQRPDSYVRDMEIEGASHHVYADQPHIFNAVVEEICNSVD
#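 Assay system: Wild-type mouse ABHD4 protein | Medium: HEPES pH 7.0 buffer, 150 mM NaCl, 0.01% Pluronic F-127 | Incubation: Enzyme–compound pre-incubation 45 min, then probe 60 min, both 25 °C | Technique: Fluorescence polarization with parallel and perpendicular emission, 525/598 nm | Evaluation: % inhibition of FP-Rh probe binding versus controls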
# PRMT1 FP inh: PRMT1 (human) inhibition, primary screen; Q99873; recombinant PRMT1, activity-based probe fluorescence polarization; inhibition, % at 2.79 µM; 1.3% of 370,000 active; AID 652257;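 active means inhibition above about 21% made by adding two undisclosed values, limit read from the data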
# * = called active by the depositor; . = no result given; ! = not active in a repeat. Compounds with a hit are over-represented: about 2.5% of the library has one in this group of screens.
SMILES,HTRA1 inhibitor,SIAE primary,TCR-CD3 inh,mABHD4 FP,PRMT1 FP inh
CC(C)CN1C(=O)NC(NS(=O)(=O)c2ccc(N)cc2)(C(F)(F)F)C1=O (stereo not given),2,-3,-3,-4,24*
CSc1nc(=S)c2[nH]c(=S)[nH]c2[nH]1,5,-17,7,-3,88*
N#Cc1sc2nc(-c3ccccc3)cc(-c3ccco3)c2c1N,43*,8,-2,15,3
COc1ccc(CNc2cccc3[nH]c(C(F)(F)F)nc23)cc1,18,15,2,15,1
COCCNc1nc(Oc2cccc3ccccc23)c2sccc2n1,.,-6,7,-9,-2
O=C(COc1ccccc1)NC1C(=O)N2C(C(=O)O)=C(Cl)CSC12 (stereo not given),0,6,11,11,24*
Cc1ccc(NC(=O)CN2C(=O)N/C(=C/c3cc(C)n(-c4cccc(C(=O)O)c4)c3C)C2=O)cc1,-19,-5,5,5,25*
CN1CCN(c2ccc(NC(=O)CSc3nnnn3-c3ccccc3Cl)cc2)CC1,4,1,-3,3,-1
COC(=O)c1cc(C)nc(Sc2ccccc2N)n1,.,6,2,-1,25*
COc1ccc(C(=O)CSc2ccc(-c3ccco3)nn2)cc1,3,1,9,6,23*
CCCCCCCCS(=O)c1sc2nc3c(cc2c1N)CCCC3 (stereo not given),-16,-3,-7,-10,24*
COc1cccc(OCc2cc(/C=N/Nc3ccc(C(=O)O)cc3)ccc2OC)c1,-61,3,0,34*,10
COc1ccc(S(=O)(=O)Nc2ccc(-n3cccc3)cc2)cc1,-15,-6,-1,-30,8
Brc1csc2ncccc12,1,-3,-5,9,2
COC(=O)[C@@]12CCCCC=C1N(CCc1ccc(Cl)cc1)C(=O)[C@H]2CC(=O)NCC12CC3CC(CC(C3)C1)C2,.,-3,.,2,0
COC(=O)[C@@]1(Cc2ccc(F)cc2)[C@H]2c3cc(C(=O)N4CCCC4)n(Cc4ccc(C)o4)c3C[C@H]2CN1C(=O)c1ccccc1,.,2,-9,2,24*
CC(=O)c1cc(-c2ccccc2-c2ccccc2)c(=O)n2c1CCC2,.,1,.,8,3
CC/C=C/C(=O)N1CC2(CC(c3cccc(NC(=O)CCCCC)c3)=NO2)C[C@H]1C(N)=O (stereo not given in full),-6,-4,-7,-12,6
O=C(Cc1c(F)cccc1Cl)NNC(=S)Nc1ccc(S(=O)(=O)Nc2ncccn2)cc1,3,2,17,7,-1
O=C(NCCO)c1ccc2nc(-c3ccco3)c(-c3ccco3)nc2c1,22,20*,26*,42*,65*
C/C(Cn1cnc([N+](=O)[O-])n1)=N\NC(=O)c1ccccc1O,5,15,3,8,0
CC(=O)OCC1=C(C(=O)O)N2C(=O)C(NC(=O)CCn3nc(C(F)(F)F)c(Br)c3C3CC3)C2SC1 (stereo not given),4,7,-1,9,25*
O=C(COC(=O)c1c(F)cccc1F)NC(=O)NCc1ccccc1,4,-1,-2,3,2
Cc1cc(Nc2ccc(Cl)cc2)nc(NCc2ccccc2)n1,-17,23*,-1,17,1
CCOc1cc(N2CCOCC2)c(OCC)cc1NC(=O)c1ccc(-n2ccnc2)c([N+](=O)[O-])c1,6,1,5,1,1
SMILES,HTRA1 inhibitor,SIAE primary,TCR-CD3 inh,mABHD4 FP,PRMT1 FP inh
Cc1cc(C)c(NC(=O)CSc2nnc(-c3ccncc3)n2Cc2ccco2)c(Cl)c1,5,-4,0,-7,22*
Cc1ccc(C(=O)NNC(=S)NC(=O)c2ccco2)cc1,5,2,10,0,-3
Oc1ccc(C2Nc3cccc4cccc(c34)N2)c(O)c1,42*,20*,2,-5,1
O=C(NOCc1ccccc1)OCc1ccccc1,4,-6,1,-11,0
O=[N+]([O-])c1ccc2c(c1)-c1ccccc1C2O (stereo not given),0,6,1,5,36*
Cc1sc(N)c(C(=O)c2ccccc2)c1C,.,-1,-5,2,41*
O=S(=O)(NCC(c1ccccc1)N1CCC(O)CC1)c1ccc(Cl)cc1 (stereo not given),1,-2,-1,0,1
